# Calb FLC – C. albicans growth modulation with fluconazole; C. albicans CaCi-2 (fluconazole-resistant clinical isolate) + fluconazole, Alamar Blue growth, 48 h; growth inhibition, % (no concentration beside the values); actives 0.57% (n = 300,000); AID 1979;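 active means growth inhibition above about 58% in most replicates, limit read from the data, passing the limit was not always enough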;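 further: all wells also contain fluconazole at 8 µg/ml as a sub-toxic cotreatment; 0% = median of DMSO wells and 100% = median of geldanamycin control wells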
# Lmaj promast – reduces viability of Leishmania major promastigotes. AID 1063. inhibition, % at 10 µM. actives 9% (n = 200,000). resazurin fluorescence viability; in the data active means inhibition above about 50%;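 further: promastigotes grown with compound for 44 hours at 28 °C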
# NALP3 yeast inh – inhibitors of NALP3 inflammasome in yeast; inhibition, % at 10 µM; Yeast reconstituted NLRP3/ASC/caspase-1, beta-gal luminescence, 24 h; AID 2825; actives 0.39% (n = 330,000);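 active means inhibition of 50% or more; inactive means inhibition below 50%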;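 further: plate controls were induced DMSO wells for no effect and uninduced yeast grown without galactose for full effect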
# NALP1 yeast inh – blocks the NALP1 inflammasome reconstituted in yeast; AID 2071; actives 0.61% (n = 280,000); S. cerevisiae NALP1/ASC/caspase-1 growth, X-gal OD620, 72 h; inhibition, % at 10 µM; in the data active means inhibition mostly above about 24%, no sharp cut-off; inactive means mostly below about 32%
# T cruzi repl – T. cruzi replication inhibition | T. cruzi beta-gal in NIH3T3, luminescence, 90 h | inhibition, % (test concentration not listed) | actives 1.4% (n = 300,000) | AID 1885;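 active means mean inhibition across valid replicates above about 55%, limit read from the data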;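 further: signal also drops with host cell toxicity which is not excluded here; 0% = plate median of DMSO wells and 100% = zero luminescence signal; higher percent means less beta-gal luminescence so fewer parasites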
#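 Incubation – ≥90 h infection period, 3 h prior cell attachment · System – NIH/3T3 fibroblasts plus reporter T. cruzi · Doses – compound pinned at 50 nL/well, DMSO · Read-out basis – percent inhibition of parasite-derived β-gal signal · Signal – luminescent β-galactosidase signal after 60 min lysis · Also added – 5000 T. cruzi trypomastigotes/well · Medium – Low-serum DMEM with 2% FBS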
# PolyA inhibitor – blocks polyadenylation in yeast reporter cells; S. cerevisiae SKY197-pL101 polyadenylation reporter, beta-gal luminescence; efflux-impaired pdr1/pdr3 knockout yeast; score 100 = 6 SD above DMSO; activity score, % at 12 µM; actives 0.02% (n = 300,000);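 active means lowest replicate activity score at least 50, where 100 means six control SD above control mean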;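 further: yeast exposed to compound for 9 h at 30 °C; higher score means more reporter readthrough which indicates perturbed polyadenylation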
# Starred values were filed as active, the others as inactive; u = inconclusive; x = not tested or not shown. This excerpt belongs to a sample that is enriched for hits.
SMILES,Calb FLC,Lmaj promast,NALP3 yeast inh,NALP1 yeast inh,T cruzi repl,PolyA inhibitor
Cc1ccc(NC(=S)N(CCCN2CCCC(C)C2)Cc2ccco2)cc1C (stereo unspecified),-25,96*,16,14,20,-4
COc1cccc(NC(=O)c2cccc(C(=O)Nc3cccc(OC)c3)c2)c1,2,x,18,2,-22,19
N#Cc1nc(COc2ccccc2)oc1NCCN1CCOCC1,5,4,10,7,-3,7
O=C(Nc1ccccc1)NN(C(=O)CCl)c1ccccc1,-1,x,3,24,-2,-9
CC1=C(C(=O)OCC2CCCO2)C(c2cccc(O)c2)NC(=O)N1 (stereo unspecified),0,-8,16,-4,-9,u
CCCCOc1ccccc1C1C(C(=O)OC)=C(C)N(C)C(C)=C1C(=O)OC,4,88*,-6,-4,13,-22
Cc1cccc(N2C(=O)CC(Sc3ncn[nH]3)C2=O)c1 (stereo unspecified),0,2,18,38*,4,2
O=C(NCCc1c[nH]c2ccccc12)C(=O)NCC1OCCN1S(=O)(=O)c1ccc(Cl)cc1 (stereo unspecified),4,54*,12,11,-19,19
COc1ccc(CCNC(=O)CNC(=O)c2ccccc2Br)cc1OC,-18,x,9,-11,-9,-6
CCC(C)[C@H](NC(=O)Nc1ccc(C)cc1C)C(=O)O (stereo partly specified),-7,x,0,x,-4,22
Cc1ccc(S(=O)(=O)c2nc(-c3ccccc3F)oc2N2CC(C)OC(C)C2)cc1 (stereo unspecified),8,x,18,11,25,-18
COc1ccc(-c2nc(NC(=O)c3ccc(OCC(=O)Nc4ccc(F)cc4)c(OC)c3)sc2C)cc1,0,69*,15,25,-7,-6
CC(C)NCCCOc1ccc(C(C)(C)c2ccccc2)cc1,-8,99*,13,-8,2,-7
CC/C(=N\NC(=O)c1ccc(-c2ccccc2)cc1)C12CC3CC(CC(C3)C1)C2,3,65*,25,-5,-4,-13
CCc1ccc2oc(-c3ccc(OC)cc3)cc(=Nc3cccc(C(=O)O)c3)c2c1,76,0,40,4,10,-27
COc1cc(CNCCC2CCOC(C)(C)C2)ccc1O (stereo unspecified),2,57*,-7,-8,47,7
CC(C)c1ccc(/C=C/C(=O)NC(=S)Nc2ccc(CN3CCOCC3)cc2)cc1,-8,45,27,38,31,-89
COc1ccc(-c2nc(C#N)c(NCc3ccc(F)cc3)o2)cc1OC,12,11,16,16,-10,22
Cn1c(SCC(=O)Nc2ccc(C(N)=O)cc2)nnc1-c1cccs1,-3,x,0,7,-7,6
COc1ccccc1CCNC(=O)C(=O)NCC1OCCN1S(=O)(=O)c1ccc(C)cc1 (stereo unspecified),-6,x,1,-15,-11,7
CCOc1ccccc1NC(=O)C1=C(C)NC(=S)NC1c1cccs1 (stereo unspecified),-4,6,x,19,-2,15
COc1cc(Nc2nc(SCC#N)nc3ccccc23)cc(OC)c1OC,-27,53*,18,12,4,5
CCC(=O)N(Cc1c(C)nn(-c2ccccc2)c1Cl)c1ccc(Cl)cc1,22,65*,-14,32,9,-11
COc1ccc(NS(=O)(=O)c2cccc(NC(=O)NCCCl)c2)cc1,18,71*,7,6,-3,9
Cc1cc(C)c(NC(=O)CN(C2CCCCC2)C2CCCCC2)c(C)c1,13,96*,-1,10,18,-20
SMILES,Calb FLC,Lmaj promast,NALP3 yeast inh,NALP1 yeast inh,T cruzi repl,PolyA inhibitor
Cc1ccc(S(=O)(=O)N(C)CC(=O)Nc2nnc(CC(C)C)s2)cc1,2,x,22,5,5,-6
Cc1sc(NC(=O)Cc2ccc3c(c2)OCO3)nc1-c1ccc2c(c1)CCN2C(=O)c1ccc(F)cc1,-4,87*,-11,10,19,-10
COc1ccc(OCC(O)Cn2c(N)nc3c2c(=O)[nH]c(=O)n3C)cc1 (stereo unspecified),5,x,-3,x,-14,3
CSc1nc(N)nc2c1ncn2CC(=O)NCCCN1CCCC1=O,x,x,3,x,x,x
CC[n+]1ccc(/C=C/c2ccc(N(C)C)cc2)c2ccccc21,x,100*,x,45*,x,x
Cc1ccc2c(c1)c1c(n2CC(O)CNC(C)(C)C)CCCC1 (stereo unspecified),x,82*,x,-1,x,x
CC(=O)NCCc1nc2cc(NS(=O)(=O)c3ccccc3)ccc2n1C,4,x,-8,14,-10,-17
COc1cccc2sc(Nc3nnc(-c4cccs4)o3)nc12,-7,96*,10,4,65*,4
CN(C)c1ccc(N=Nc2nc3ccccc3n2C)cc1,73,x,36,x,41,5
CC(=O)c1c(C)[nH]c(C(=O)OCC(=O)N2CC(=O)Nc3ccccc32)c1C,-10,-6,16,20,-12,4
CC(=O)/C(N=Nc1ccc(C(=O)O)cc1)=C(\C)O,4,x,22,43*,-10,u
Cc1ccc(N2CCN(CC3CC=CCC3)CC2)cc1 (stereo unspecified),-23,97*,17,-6,-10,28
COc1ccc2[nH]cc(C(=O)CN3CCCC(C)C3)c2c1 (stereo unspecified),-7,-4,6,14,-8,6
O=C(CSc1ccccc1)OCC(=O)N1CCN(C(=O)c2ccco2)CC1,x,x,11,x,x,x
Cc1cc(C(=O)OCC(=O)N2CCc3ccccc32)ccc1[N+](=O)[O-],x,x,20,x,x,x
S=c1nc2c(n[nH]1)c1ccccc1n2CCc1ccccc1,1,x,22,-22,66*,-2
O=C(O)c1nc(-c2ccccc2)n(-c2ccccc2)n1,0,-5,14,33,2,9
COc1cc2c(cc1OC)CN(Cc1cc(OC)c(O)c(OC)c1)CC2,52,-2,11,-8,1,10
CSc1ccc(CN(C)C(=O)c2cccc(S(=O)(=O)N3CCN(Cc4ccccc4)CC3)c2)cc1,-4,x,19,x,15,4
CCOC(=O)c1c(NC(=O)C(Sc2ccccc2)c2ccccc2)sc(C(=O)N(C)C)c1C (stereo unspecified),4,98*,12,22,-2,-22
CCCCc1ncc(CN2CCC(CC3CCCCO3)(C(=O)OCC)CC2)[nH]1 (stereo unspecified),-29,11,4,-1,16,24
COc1cc(/C=C/c2ccc3cccc([N+](=O)[O-])c3n2)ccc1OCC#N,-3,6,12,13,9,-18
O=C(Nc1cccc(C(=O)N2CCOCC2)c1)c1cccnc1,-15,-5,4,34,0,1

# High-throughput results: PubChem BioAssay, several laboratories
